The text below walks through data of article PMC2857698 (Biochemistry, 2010).

One assay has as its system EH domain of EHD1. Briefly: ITC of NPF peptides binding to EHD1 EH. On the set-up: species or system mouse. Particulars: ITC, 25 mM MOPS pH 7.0, 1 mM CaCl2. Summed up: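 Mouse EHD1 EH domain (V437–E534) expressed as a GST fusion, purified on glutathione resin and thrombin-cleaved on beads. Protein and peptides were dialysed at 4°C against 25 mM MOPS pH 7.0, 1 mM CaCl2, with KCl varied where applicable. ITC was run at 20°C unless stated (5–25°C), with 50–200 μM protein in the cell and peptide titrant 10-fold higher. Single-site fit gave Ka, n and ΔH; ΔG = −RTlnKa, and TΔS came from ΔG = ΔH − TΔS.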

The target of assay [1] is Rsn5-NPF1 peptide (first NPF motif of Rabenosyn-5) (UniProt Q9H1K0). Description: ITC. Particulars: pH 7.0; 20 C; 0 mM KCl added; 1 mM CaCl2; 25 mM MOPS pH 7.0.
The target is the same in assay [2]. Description: ITC. Particulars: pH 7.0; 20 C; 0 mM KCl added; 1 mM CaCl2; 25 mM MOPS pH 7.0. The source holds these as a separate data set.
In assay [3] the target is EH domain of EHD1 (mouse), residues V437 to E534 (mouse) (UniProt Q9WVK4).
Assay [4] deals with T1, EH domain of EHD1 (mouse), residues V437 to E534 (mouse, UniProt Q9WVK4 437-534).
T1 sequence (looked up): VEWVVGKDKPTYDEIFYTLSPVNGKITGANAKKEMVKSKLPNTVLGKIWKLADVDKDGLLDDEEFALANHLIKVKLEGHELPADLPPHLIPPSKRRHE
Briefly: ITC.

Assay [5] concerns the target T1, EH domain of EHD1 (mouse), residues …. Briefly: ITC. The source holds these as a separate data set.
The target is the same in assay [6]. Description: ITC. The source holds these as a separate data set.
The target is the same in assay [7]. Briefly: ITC. The source holds these as a separate data set.
The target is the same in assay [8]. Description: ITC. The source holds these as a separate data set.
For assay [9] the target is unchanged. Description: ITC. The source holds these as a separate data set.
For assay [10] the target is unchanged. Description: ITC. This is another data set of the same source.
Assay [11] shares this target. Description: ITC. This is another data set of the same source.
For assay [12] the target is unchanged. Description: ITC. This is another data set of the same source.
Assay [13] shares this target. Briefly: ITC. This is another data set of the same source.
Assay [14] has the same target. Briefly: ITC. This is another data set of the same source.
For a further assay, the target named is T2, EH domain of Reps1.
T2 chain: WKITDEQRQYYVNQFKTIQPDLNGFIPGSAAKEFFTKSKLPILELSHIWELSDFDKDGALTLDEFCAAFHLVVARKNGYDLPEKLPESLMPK
Description: ITC.

The target in assay [15] is T1, EH domain of EHD1 (mouse), residues …. Description: ITC. This is another data set of the same source.
Assay [16] has the same target. Briefly: ITC. The source holds these as a separate data set.

Where “and” joins values, the source holds several entries; their conditions need not be identical. Equal entries are not always repeated. Where two headings read alike, the source gives them in different places.

Chain of Rsn5-NPF1 peptide (first NPF motif of Rabenosyn-5) (Q9H1K0 whole entry, looked up, tested part not stated): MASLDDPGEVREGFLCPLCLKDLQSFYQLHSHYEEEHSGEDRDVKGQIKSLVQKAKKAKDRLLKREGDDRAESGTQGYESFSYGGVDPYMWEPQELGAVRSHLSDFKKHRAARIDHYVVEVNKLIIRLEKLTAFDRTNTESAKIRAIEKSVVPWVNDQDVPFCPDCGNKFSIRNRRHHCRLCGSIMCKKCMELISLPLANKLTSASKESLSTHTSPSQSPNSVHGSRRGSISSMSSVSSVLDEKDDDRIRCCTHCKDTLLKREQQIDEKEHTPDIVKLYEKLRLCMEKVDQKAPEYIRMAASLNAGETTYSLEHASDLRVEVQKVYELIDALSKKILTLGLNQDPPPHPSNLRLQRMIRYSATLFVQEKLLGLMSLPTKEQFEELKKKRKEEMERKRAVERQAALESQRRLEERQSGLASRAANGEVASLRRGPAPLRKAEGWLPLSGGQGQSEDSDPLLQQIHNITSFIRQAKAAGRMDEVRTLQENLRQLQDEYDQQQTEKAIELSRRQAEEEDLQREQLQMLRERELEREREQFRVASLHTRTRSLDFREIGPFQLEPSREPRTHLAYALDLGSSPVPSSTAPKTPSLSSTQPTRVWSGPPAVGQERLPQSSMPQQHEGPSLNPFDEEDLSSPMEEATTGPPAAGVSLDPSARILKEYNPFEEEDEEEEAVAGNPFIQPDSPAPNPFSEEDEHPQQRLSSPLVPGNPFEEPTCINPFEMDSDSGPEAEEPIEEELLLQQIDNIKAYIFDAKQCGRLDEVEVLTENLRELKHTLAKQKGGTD

For Ac-YESTNPFTAK-NH2 [Rfp2-NPF2], the Ka in the assay with EH domain of EHD1 (5.0 °C) amounted to 17800 M⁻¹; in the assay on EH domain of EHD1 (10.0 °C), 12800 M⁻¹; in the assay with EH domain of EHD1 (15.0 °C), 9390 M⁻¹; with EH domain of EHD1 (20 °C, KCl 75.0 mM), 6460 M⁻¹; in the assay on EH domain of EHD1 (20 °C, KCl 150.0 mM) it was 6910 M⁻¹; in the assay with EH domain of EHD1 (20 °C, KCl 300.0 mM), 7490 M⁻¹. The Ka amounted to 7810 M⁻¹ in the assay with EH domain of EHD1 (20 °C, KCl 450.0 mM) and 4700 M⁻¹ in the assay on EH domain of EHD1 (25.0 °C). Also, the TΔS in the assay with EH domain of EHD1 (5.0 °C) is -3.867 kcal/mol; with EH domain of EHD1 (10.0 °C), -4.729 kcal/mol; with EH domain of EHD1 (15.0 °C), -5.562 kcal/mol; with EH domain of EHD1 (20.0 °C), -6.802 kcal/mol; with EH domain of EHD1 (20 °C, KCl 75.0 mM), -6.744 kcal/mol; in the assay on EH domain of EHD1 (20 °C, KCl 150.0 mM) it was -6.802 kcal/mol. Moreover, the TΔS in the assay with EH domain of EHD1 (20 °C, KCl 300.0 mM) is -6.568 kcal/mol; with EH domain of EHD1 (20 °C, KCl 450.0 mM) it was -6.069 kcal/mol; with EH domain of EHD1 (25.0 °C) it was -8.32 kcal/mol. The ΔH with EH domain of EHD1 (5.0 °C) was -9.279 kcal/mol; in the assay with EH domain of EHD1 (10.0 °C) it was -10.04 kcal/mol; with EH domain of EHD1 (15.0 °C), -10.79 kcal/mol; in the assay with EH domain of EHD1 (20.0 °C) it was -11.92 kcal/mol; with EH domain of EHD1 (20 °C, KCl 75.0 mM) it was -11.84 kcal/mol; in the assay on EH domain of EHD1 (20 °C, KCl 150.0 mM), -11.96 kcal/mol. The ΔH in the assay with EH domain of EHD1 (20 °C, KCl 300.0 mM) was -11.77 kcal/mol; with EH domain of EHD1 (20 °C, KCl 450.0 mM) it was -11.29 kcal/mol; in the assay with EH domain of EHD1 (25.0 °C), -13.32 kcal/mol. Further, the ΔS is given as −13.9 cal mol^−1 K^−1 in the assay with EH domain of EHD1 (5.0 °C); −16.7 cal mol^−1 K^−1 in the assay on EH domain of EHD1 (10.0 °C); −19.3 cal mol^−1 K^−1 in the assay on EH domain of EHD1 (15.0 °C); −23.2 cal mol^−1 K^−1 in the assay with EH domain of EHD1 (20.0 °C); −23.0 cal mol^−1 K^−1 in the assay on EH domain of EHD1 (20 °C, KCl 75.0 mM); −23.2 cal mol^−1 K^−1 in the assay with EH domain of EHD1 (20 °C, KCl 150.0 mM). The ΔS is −22.4 cal mol^−1 K^−1 in the assay on EH domain of EHD1 (20 °C, KCl 300.0 mM); −20.7 cal mol^−1 K^−1 in the assay on EH domain of EHD1 (20 °C, KCl 450.0 mM); −27.9 cal mol^−1 K^−1 in the assay on EH domain of EHD1 (25.0 °C). Moreover, the ΔG with EH domain of EHD1 (10.0 °C) was -5.316 kcal/mol; with EH domain of EHD1 (15.0 °C), -5.233 kcal/mol; in the assay with EH domain of EHD1 (20.0 °C) it was -5.122 kcal/mol; in the assay with EH domain of EHD1 (20 °C, KCl 75.0 mM) it was -5.106 kcal/mol; with EH domain of EHD1 (20 °C, KCl 150.0 mM), -5.145 kcal/mol; with EH domain of EHD1 (20 °C, KCl 300.0 mM) it was -5.192 kcal/mol. The ΔG was -5.217 kcal/mol in the assay with EH domain of EHD1 (20 °C, KCl 450.0 mM) and -5.005 kcal/mol with EH domain of EHD1 (25.0 °C).

As to “EHD1 EH domain (EH domain-containing protein 1, C-terminal EH domain)”, the ΔH in assay [1] and in [2] was -11.3 kcal/mol each time.

In assay [3], “Rabenosyn-5 peptide containing two NPF motifs” had a stoichiometry N of 2.

For the molecule Ac-GPSLNPFDEED-NH2 [Rsn5-NPF1, peptide of NPF1 of Rabenosyn-5 (Ac-GPSLNPFDEED-NH2)], the Ka in [4] is 1.1e+06 M⁻¹; in assay [5] it was 168000 M⁻¹; in assay [6], 1.71e+06 M⁻¹; in [7] it was 606000 M⁻¹; in assay [8], 17800 M⁻¹; in [9], 2.03e+06 M⁻¹. Further, the Ka was 65000 M⁻¹ in assay [10]; 53000 M⁻¹ in assay [11]; 302000 M⁻¹ in assay [12]; 814000 M⁻¹ and 861000 M⁻¹ in assay [13]; 24800 M⁻¹ in [14]; 2000 M⁻¹ with EH domain of Reps1. In addition, the Ka came out at 115000 M⁻¹ in assay [15] and 86500 M⁻¹ in assay [16]. Besides, the dH in assay [4] was -10.4 kcal/mol; in assay [5], -10.4 kcal/mol; in [6], -9.68 kcal/mol; in [7], -11.9 kcal/mol; in [8] it was -10.4 kcal/mol; in assay [9], -8.99 kcal/mol. The dH in assay [10] is -10.5 kcal/mol; in [11], -10.5 kcal/mol; in [12], -10.4 kcal/mol; in assay [13] it was -11.3 kcal/mol; in assay [14], -10.3 kcal/mol; in assay [15], -10.3 kcal/mol. In addition, in [16], the dH was -10.9 kcal/mol. For the same molecule, the “stoichiometry N” value amounted to 0.99 in [4]; 0.97 in assay [5]; 0.98 in assay [6]; 0.98 in assay [7]; 1.04 in [8]; 0.98 in [9]. Further, the “stoichiometry N” value is 1.05 in assay [10]; 1.09 in assay [11]; 0.97 in [12]; 0.98 and 1.02 in [13]; 1.04 in [14]; 0.95 in [15]. Also, the “stoichiometry N” value in assay [16] was 0.99.

On to Ac-YESTNPFTAK-NH2 [Rfp2-NPF2, peptide of NPF2 of Rab11-Fip2 (Ac-YESTNPFTAK-NH2)], for which the Ka in [4] turned out to be 9390 M⁻¹; in assay [6], 12800 M⁻¹; in assay [7] it was 4700 M⁻¹; in assay [8], 7810 M⁻¹; in assay [9], 17800 M⁻¹; in assay [11], 6910 M⁻¹. Moreover, the Ka was 6640 M⁻¹ and 7030 M⁻¹ in assay [13]; 7490 M⁻¹ in assay [14]; 2000 M⁻¹ with EH domain of Reps1; 6460 M⁻¹ in assay [15]. The dH in [4] is -10.8 kcal/mol; in assay [6] it was -10 kcal/mol; in [7], -13.3 kcal/mol; in assay [8] it was -11.3 kcal/mol; in assay [9], -9.28 kcal/mol; in assay [11] it was -12 kcal/mol. The dH in assay [13] is -11.9 kcal/mol and -11.8 kcal/mol; in assay [14] it was -11.8 kcal/mol; in [15] it was -11.8 kcal/mol. Besides, the “stoichiometry N” value in assay [4] came out at 1.03; in assay [6], 1.02; in assay [7], 0.99; in assay [8], 1.04; in [9] it was 0.97; in assay [11], 1.02. Moreover, the “stoichiometry N” value in [13] is 1.03 and 1.01; in assay [14], 0.99; in assay [15] it was 0.96.
